The nature of assay [1]: Percent increase in life span of dying mice tested in vivo at 87 mg/kg against ip implanted LOX amelanotic melanoma in mice (60-day survivors). The class given is functional. As to conditions: Mus musculus, 1440 h, route intraperitoneal. An outline of the steps:
(§1)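 Nude CD2F1 female mice were implanted ip with ascitic fluid containing ca. 1.7×10^6 LOX amelanotic melanoma cells. Drug was given ip on days 1, 5 and 9, starting 24 h after implantation, and dosed by exact body weight. Solutions or suspensions were made fresh daily in saline plus Tween 80. %ILS was calculated from the median day of death of dying mice versus controls, excluding 60-day survivors.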

Assay [2] is described as follows: Change in tumor cell population in ip implanted LOX amelanotic melanoma in mice after administration of compound at 174 mg/kg. The class given is functional, Mus musculus. Conditions: route intraperitoneal. An outline of the steps:
(§2)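 Female CD2F1 mice were implanted ip with ascitic fluid holding ca. 1.7×10^6 LOX cells. Dosing was ip on days 1, 5 and 9, starting 24 h after implantation, by exact body weight, as a solution or suspension in saline plus Tween 80, freshly prepared daily. KE is the net log change in viable tumor cells from start to end of treatment. Bracketed KE assumes Poisson survival, with 60-day survivors tumor-free.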

The nature of assay [3]: Change in tumor cell population in ip implanted LOX amelanotic melanoma in mice after administration of compound at 87 mg/kg. Conditions: route intraperitoneal. The class given is functional, Mus musculus. An outline of the steps: as §2
Assay [4] is described as follows: Percent increase in life span of dying mice tested in vivo at 43.5 mg/kg against ip implanted LOX amelanotic melanoma in mice (60-day survivors). In kind it is functional. Conditions: Mus musculus, 1440 h, route intraperitoneal. In short, it runs like this:
(§3)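 Female CD2F1 mice implanted ip with ascitic fluid carrying ca. 1.7×10^6 LOX amelanotic melanoma cells. Drug given ip on days 1, 5 and 9, starting 24 h after implant, dosed by exact body weight; solutions or suspensions made fresh daily. %ILS is from the median day of death of dying mice versus controls, excluding 60-day survivors.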

Assay [5] is described as follows: Change in tumor cell population in ip implanted LOX amelanotic melanoma in mice after administration of compound at 21.75 mg/kg. The class given is functional, Mus musculus. Conditions: route intraperitoneal. In short, it runs like this: as §2
Assay [6] in a line: Change in tumor cell population in ip implanted LOX amelanotic melanoma in mice after administration of compound at 43.5 mg/kg. In kind it is functional, Mus musculus. Conditions: route intraperitoneal. An outline of the steps: as §2
Assay [7] in a line: Percent increase in life span of dying mice tested in vivo at 174 mg/kg against ip implanted LOX amelanotic melanoma in mice (60-day survivors). As to conditions: Mus musculus, 1440 h, route intraperitoneal. The class given is functional. In short, it runs like this:
as §3

A short description of assay [8]: Percent increase in life span of dying mice tested in vivo at 21.75 mg/kg against ip implanted LOX amelanotic melanoma in mice (60-day survivors). The class given is functional. Conditions: Mus musculus, 1440 h, route intraperitoneal. In short, it runs like this: as §3
Assay [9] relates to P388. The assay can be described thus: Change in tumor cell population in ip implanted P388 Leukemia in mice after administration of compound at 21.8 mg/kg. In kind it is functional, Mus musculus. Conditions: route intraperitoneal. In short, it runs like this:
(§4)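 Female Portage-CD2F1 mice were inoculated ip with ascitic fluid holding ca. 5.2×10^6 P388 cells. Dosing was ip on days 1-5, starting 24 h after inoculation, by average body weight, as a solution or suspension in saline plus Tween 80. KE is the net log change in viable tumor cell population from start to end of the treatment period.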

The test system of assay [10] is P388. As to the kind of experiment: Change in tumor cell population in ip implanted P388 Leukemia in mice after administration of compound at 43.5 mg/kg. The class given is functional, Mus musculus. As to conditions: route intraperitoneal. In short, it runs like this: as §4
Assay [11] relates to P388. The assay can be described thus: Change in tumor cell population in ip implanted P388 Leukemia in mice after administration of compound at 87 mg/kg. In kind it is functional, Mus musculus. Conditions: route intraperitoneal. An outline of the steps:
(§5)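 P388 leukemia: ascitic fluid with ca. 5.2×10^6 cells inoculated ip into Portage-CD₂F₁ female mice. Drug given ip on days 1-5, starting 24 h after inoculation, dosed by average body weight. Vehicle was saline plus Tween 80, as a solution or suspension. KE = net log change in viable tumor cells from start to end of treatment.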

The test system of assay [12] is P388. As to the kind of experiment: Percent increase in life span of dying mice tested in vivo at 21.8 mg/kg against ip implanted P388 Leukemia in mice. Conditions: Mus musculus, route intraperitoneal. In kind it is functional. An outline of the steps: (§6)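 Portage-CD2F1 female mice inoculated ip with ascitic fluid carrying ca. 5.2×10^6 P388 leukemia cells. Drug given ip daily on days 1-5, starting 24 h after inoculation, dosed by average body weight. %ILS is from the median day of death of dying mice versus controls.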

The subject of assay [13] is P388. The assay can be described thus: Percent increase in life span of dying mice tested in vivo at 43.5 mg/kg against ip implanted P388 Leukemia in mice. In kind it is functional. As to conditions: Mus musculus, route intraperitoneal. In short, it runs like this:
as §6

For assay [14], the system named is P388. The assay can be described thus: Percent increase in life span of dying mice tested in vivo at 87 mg/kg against ip implanted P388 Leukemia in mice. In kind it is functional. Conditions: Mus musculus, route intraperitoneal. In short, it runs like this:
(§7)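 Portage-CD2F1 female mice were inoculated ip with ascitic fluid containing ca. 5.2×10^6 P388 leukemia cells. Drug was given ip daily on days 1-5, starting 24 h after inoculation, and dosed by average body weight. %ILS was calculated from the median day of death of dying mice versus controls.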

Assay [15] relates to P388. The assay can be described thus: Change in tumor cell population in ip implanted P388 Leukemia in mice after administration of compound at 10.9 mg/kg. Conditions: route intraperitoneal. The class given is functional, Mus musculus. In short, it runs like this:
as §4

Assay [16] concerns P388. The assay can be described thus: Percent increase in life span of dying mice tested in vivo at 10.9 mg/kg against ip implanted P388 Leukemia in mice. In kind it is functional. As to conditions: Mus musculus, route intraperitoneal. An outline of the steps: as §6
A short description of assay [17]: Percent increase in life span of dying mice tested in vivo at 49.5 mg/kg against ip implanted LOX amelanotic melanoma in mice (60-day survivors). The class given is functional. Conditions: Mus musculus, 1440 h, route intraperitoneal. An outline of the steps:
as §3

Assay [18] in a line: Percent increase in life span of dying mice tested in vivo at 99 mg/kg against ip implanted LOX amelanotic melanoma in mice (60-day survivors). The class given is functional. Conditions: Mus musculus, 1440 h, route intraperitoneal. In short, it runs like this:
as §1

The nature of assay [19]: Change in tumor cell population in ip implanted LOX amelanotic melanoma in mice after administration of compound at 49.5 mg/kg. The class given is functional, Mus musculus. Conditions: route intraperitoneal. In short, it runs like this:
as §2

The nature of assay [20]: Change in tumor cell population in ip implanted LOX amelanotic melanoma in mice after administration of compound at 99 mg/kg. In kind it is functional, Mus musculus. Conditions: route intraperitoneal. An outline of the steps:
as §2

A short description of assay [21]: Change in tumor cell population in ip implanted LOX amelanotic melanoma in mice after administration of compound at 198 mg/kg. The class given is functional, Mus musculus. Conditions: route intraperitoneal. In short, it runs like this:
as §2

The nature of assay [22]: Change in tumor cell population in ip implanted LOX amelanotic melanoma in mice after administration of compound at 24.75 mg/kg. In kind it is functional, Mus musculus. As to conditions: route intraperitoneal. In short, it runs like this:
as §2

Assay [23] is described as follows: Percent increase in life span of dying mice tested in vivo at 24.75 mg/kg against ip implanted LOX amelanotic melanoma in mice (60-day survivors). In kind it is functional. Conditions: Mus musculus, 1440 h, route intraperitoneal. In short, it runs like this: as §3
Assay [24] in a line: Percent increase in life span of dying mice tested in vivo at 198 mg/kg against ip implanted LOX amelanotic melanoma in mice (60-day survivors). The class given is functional. As to conditions: Mus musculus, 1440 h, route intraperitoneal. An outline of the steps: as §3
For assay [25], the system named is P388. The assay can be described thus: Change in tumor cell population in ip implanted P388 Leukemia in mice after administration of compound at 24.8 mg/kg. As to conditions: route intraperitoneal. In kind it is functional, Mus musculus. An outline of the steps:
as §4

Assay [26] concerns P388. As to the kind of experiment: Change in tumor cell population in ip implanted P388 Leukemia in mice after administration of compound at 49.5 mg/kg. As to conditions: route intraperitoneal. The class given is functional, Mus musculus. An outline of the steps: as §5
Assay [27] has as its system P388. As to the kind of experiment: Change in tumor cell population in ip implanted P388 Leukemia in mice after administration of compound at 99 mg/kg. The class given is functional, Mus musculus. Conditions: route intraperitoneal. An outline of the steps: as §5
Assay [28] concerns P388. The assay can be described thus: Percent increase in life span of dying mice tested in vivo at 24.8 mg/kg against ip implanted P388 Leukemia in mice. The class given is functional. Conditions: Mus musculus, route intraperitoneal. In short, it runs like this:
as §6

Assay [29] deals with P388. As to the kind of experiment: Percent increase in life span of dying mice tested in vivo at 49.5 mg/kg against ip implanted P388 Leukemia in mice. In kind it is functional. Conditions: Mus musculus, route intraperitoneal. In short, it runs like this:
as §6

Assay [30] concerns P388. The assay can be described thus: Percent increase in life span of dying mice tested in vivo at 99 mg/kg against ip implanted P388 Leukemia in mice. In kind it is functional. As to conditions: Mus musculus, route intraperitoneal. An outline of the steps: as §7
In assay [31] the test system is P388. The assay can be described thus: Change in tumor cell population in ip implanted P388 Leukemia in mice after administration of compound at 12.4 mg/kg. In kind it is functional, Mus musculus. As to conditions: route intraperitoneal. In short, it runs like this: as §4
Assay [32] deals with P388. The assay can be described thus: Percent increase in life span of dying mice tested in vivo at 12.4 mg/kg against ip implanted P388 Leukemia in mice. The class given is functional. Conditions: Mus musculus, route intraperitoneal. In short, it runs like this:
as §6

As to `CCSc1nc(COC(=O)NC)c(COC(=O)NC)n1C`, the ILS at 87 mg/kg in [1] was 85%; with P388 [14], 99%. Moreover, the KE in [2] is given as -2.5; in [3], -2.1; in assay [5], -0.2; in assay [6], -0.5; with P388 [9], -1.3; in the assay on P388 [10], -1.9. For the same compound, the KE with P388 [11] was -4.3; in the assay with P388 [15], -0.6. The ILS at 43.5 mg/kg in [4] stood at 52%; in the assay with P388 [13], 64%. Also, the ILS at 174 mg/kg in assay [7] was 95%. For the same compound, the ILS at 21.75 mg/kg in [8] was 44%. The ILS at 21.8 mg/kg with P388 [12] amounted to 56%. Further, the ILS at 10.9 mg/kg with P388 [16] is 47%.

As to `CCC[S+]([O-])c1nc(COC(=O)NC)c(COC(=O)NC)n1C` (configuration not stated), the ILS at 49.5 mg/kg in [17] came out at 15%; with P388 [29], 27%. Further, the results for the ILS at 99 mg/kg (in assay [18]; in the assay on P388 [30]) were 1% and 27%, respectively. The KE in assay [19] is on record as 1; in assay [20], 1.6; in [21] it was 0.8; in [22] it was 1.7; with P388 [25], 1; in the assay on P388 [26], 0.9. For the same compound, the KE in the assay with P388 [27] was determined as 0.9; with P388 [31], 1.4. The ILS at 24.75 mg/kg in [23] was -2%. Further, the ILS at 198 mg/kg in [24] was 21%. Besides, the ILS at 24.8 mg/kg in the assay on P388 [28] was 25%. Moreover, the ILS at 12.4 mg/kg in the assay on P388 [32] came to 10%.

(Values after ChEMBL document CHEMBL1126902, “Synthesis, chemical reactivity, and antitumor evaluation of congeners of carmethizole hydrochloride, an experimental "acylated vinylogous carbinolamine" tumor inhibitor” (J Med Chem, 1993).)
